Test results published in ChEMBL document CHEMBL4732107, “Synthesis and anticancer activity evaluation of naphthalene-substituted triazole spirodienones” (Eur J Med Chem, 2021).
Active and inactive are the calls of the source. The calls are words filed in the database; no cut-off is given here.

How the values were obtained:
[1] = system: HeLa; assay: Antiproliferative activity against human HeLa cells assessed as reduction in cell viability measured after 5 days by beckman coulter counting method; assay type: functional, cell-based; details: 120 h
[2] = system: A549; assay: Antiproliferative activity against human A549 cells assessed as reduction in cell viability measured after 5 days by beckman coulter counting method; assay type: functional, cell-based; details: A549, 120 h
Procedure, shortened: (§1)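 Cells kept in DMEM with 10% FBS, 4 mM glutamine, 1 mM sodium pyruvate, penicillin/streptomycin and amphotericin, at 37 °C in 5% CO2. Seeded at 20,000 per well, then exposed to 5 concentrations for 5 days, with DMSO as vehicle. Viable cells counted on a cell viability analyzer. Viability expressed as treated/vehicle count, and IC50 taken from dose-response curves.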

[3] = system: MDA-MB-231; assay: Antiproliferative activity against human MDA-MB-231 cells assessed as reduction in cell viability measured after 5 days by beckman coulter counting method; assay type: functional, cell-based; details: MDA-MB-231, 120 h
[4] = system: MDA-MB-231; assay: Cell cycle arrest in human MDA-MB-231 cells assessed as accumulation at G1 phase at 1 uM measured after 24 hrs by propidium iodide staining based flow cytometry (reference value: 74.39%); assay type: functional
[5] = system: MDA-MB-231; assay: Induction of apoptosis in human MDA-MB-231 cells assessed as early apoptotic cells at 1 uM measured after 24 hrs by annexin V-FITC/propidium iodide staining based flow cytometry (reference value: 1.49%); assay type: functional
[6] = system: MDA-MB-231; assay: Cell cycle arrest in human MDA-MB-231 cells assessed as accumulation at G2 phase at 1 uM measured after 24 hrs by propidium iodide staining based flow cytometry (reference value: 5.77%); assay type: functional
Procedure, shortened: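 MDA-MB-231 cells were seeded at 5 × 10^5 cells/mL and treated for 24 h. They were then trypsinized and washed twice in cold PBS. Cells were resuspended in PBS, stained with PI for 15 min at room temperature in the dark, and analyzed by flow cytometry.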

[7] = system: MDA-MB-231; assay: Induction of apoptosis in human MDA-MB-231 cells assessed as late apoptotic cells at 1 uM measured after 24 hrs by annexin V-FITC/propidium iodide staining based flow cytometry (reference value: 2.84%); assay type: functional
[8] = system: MDA-MB-231; assay: Cell cycle arrest in human MDA-MB-231 cells assessed as accumulation at S phase at 1 uM measured after 24 hrs by propidium iodide staining based flow cytometry (reference value: 19.84%); assay type: functional
[9] = system: MDA-MB-231; assay: Induction of apoptosis in human MDA-MB-231 cells assessed as viable cells at 1 uM measured after 24 hrs by annexin V-FITC/propidium iodide staining based flow cytometry (reference value: 90.9%); assay type: functional; details: read-out: Activity
[10] = system: MDA-MB-231; assay: Induction of apoptosis in human MDA-MB-231 cells assessed as necrotic cells at 1 uM measured after 24 hrs by annexin V-FITC/propidium iodide staining based flow cytometry (reference value: 4.74%); assay type: functional
[11] = system: MCF7; assay: Antiproliferative activity against human MCF7 cells assessed as reduction in cell viability measured after 5 days by beckman coulter counting method; assay type: functional, cell-based; details: MCF7, 120 h; procedure, shortened: as §1
[12] = Toxicity in mouse implanted with mouse 4T1 cells assessed as change in body weight at 1 mg/kg, ip administered daily for 12 days measured daily during compound dosing; assay type: organism-based; details: in vivo, 288 h, time 12 day
Procedure, shortened: (§2)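 Mice bearing orthotopic 4T1 tumors were randomized into 4 groups (n = 6) once tumors reached about 100 mm2. Groups received vehicle, test compound at 1 or 2 mg/kg, or doxorubicin at 1 mg/kg, given i.p. every day. Body weight and tumor volume were recorded daily. Tumors were excised and weighed at the end, and inhibition was calculated against the saline control.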

[13] = system: 4T1; assay: Antitumor activity against mouse 4T1 cells implanted in mouse assessed as reduction in tumor weight at 1 mg/kg, ip administered daily for 12 days; assay type: functional, organism-based; details: time 12.0 day; procedure, shortened: as §2
[14] = system: 4T1; assay: Antitumor activity against mouse 4T1 cells implanted in mouse assessed as tumor growth inhibition at 1 mg/kg, ip administered daily for 12 days relative to control; assay type: functional; details: 4T1, ip, 288 h, time 12 day, read-out: TGI; procedure, shortened: as §2

Compound | IC50 [1] | IC50 [2] | IC50 [3] | other results
O=C1C=CC2(C=C1)OCC(=O)N2c1nc(-c2ccc(F)c3ccccc23)nn1-c1ccccc1 | 200 nM | 320 nM | 80 nM | 
COc1ccc(/C=C\c2cc(OC)c(OC)c(OC)c2)cc1O [COMBRETASTATIN A4] |  |  |  | Activity [4]: 54.49%; Activity [5]: 8.57%; Activity [6]: 18.16%; Activity [7]: 20%; Activity [8]: 27.34%; viability at 1 µM [9]: 58.6%; Activity [10]: 12.8%
O=C1C=CC2(C=C1)OCC(=O)N2c1nc(-c2cccc(Cl)c2)nn1-c1ccccc1 | 45.3 nM | 25.2 nM | 0.8 nM | IC50 [11]: 4.11 nM
O=C1C=CC2(C=C1)OCC(=O)N2c1nc(-c2ccc3ccccc3c2)nn1-c1ccc(C(F)(F)F)cc1 | 390 nM | 460 nM | 70 nM | 
CC1CN(c2nc(-c3ccc4ccccc4c3)nn2-c2ccccc2)C2(C=CC(=O)C=C2)O1 (stereo not given) | 260 nM | 320 nM | 130 nM | 
Cc1ccc(-n2nc(-c3cccc4ccccc34)nc2N2C(=O)COC23C=CC(=O)C=C3)cc1 | 140 nM |  | 40 nM | 
CC1OC2(C=CC(=O)C=C2)N(c2nc(-c3ccc4ccccc4c3)nn2-c2ccc3ccccc3c2)C1=O (stereo not given) | 300 nM |  | 60 nM | 
O=C1C=CC2(C=C1)OCC(=O)N2c1nc(-c2ccc3ccccc3c2Br)nn1-c1ccccc1 | 290 nM | 100 nM | 50 nM | 
Cc1ccccc1-n1nc(-c2cccc3ccccc23)nc1N1C(=O)COC12C=CC(=O)C=C2 | 100 nM | 130 nM | 120 nM | 
O=C1C=CC2(C=C1)OCC(=O)N2c1nc(-c2ccc3c(c2)Cc2ccccc2-3)nn1-c1ccc(C(F)(F)F)cc1 | 130 nM | 180 nM | 80 nM | 
O=C1C=CC2(C=C1)OCC(=O)N2c1nc(-c2ccc3c(c2)Cc2ccccc2-3)nn1-c1ccccc1 | 110 nM | 150 nM | 70 nM | 
O=C1C=CC2(C=C1)OCC(=O)N2c1nc(-c2ccc3ncccc3c2)nn1-c1ccccc1 | 110 nM | 170 nM | 50 nM | 
O=C1C=CC2(C=C1)OCC(=O)N2c1nc(-c2ccc3ccccc3c2)nn1-c1ccccc1 | 120 nM | 140 nM | 70 nM | 
O=C1C=CC2(C=C1)OCC(=O)N2c1nc(-c2ccc3ccccc3c2)nn1-c1ccc(Cl)cc1 | 720 nM | 400 nM | 70 nM | 
Cc1ccc(-n2nc(-c3ccc4ccccc4c3)nc2N2CCOC23C=CC(=O)C=C3)cc1 | 520 nM | 2000 nM | 160 nM | 
COc1ccc(-n2nc(-c3ccc4ccccc4c3)nc2N2C(=O)C(C)OC23C=CC(=O)C=C3)cc1 (stereo not given) | 140 nM | 860 nM | 50 nM | 
Cc1ccc(-n2nc(-c3ccc4ccccc4c3)nc2N2C(=O)C(C)OC23C=CC(=O)C=C3)cc1 (stereo not given) | 530 nM | 1210 nM | 100 nM | 
O=C1C=CC2(C=C1)OCCN2c1nc(-c2ccc3ccccc3c2)nn1-c1ccccc1 | 370 nM |  | 230 nM | 
O=C1C=CC2(C=C1)OCC(=O)N2c1nc(-c2ccc3ccccc3c2)nn1-c1ccc2ccccc2c1 | 210 nM | 250 nM | 50 nM | 
Cc1ccc(-n2nc(-c3ccc4ccccc4c3)nc2N2C(=O)COC23C=CC(=O)C=C3)cc1 | 150 nM | 110 nM | 30 nM | 
O=C1C=CC2(C=C1)OCCN2c1nc(-c2cccc3ccccc23)nn1-c1ccccc1 | 150 nM | 430 nM | 110 nM | 
Cc1ccc(-n2nc(-c3cccc4ccccc34)nc2N2CCOC23C=CC(=O)C=C3)cc1 | 570 nM | 1520 nM | 260 nM | 
COc1cccc2c1C(=O)c1c(O)c3c(c(O)c1C2=O)C[C@@](O)(C(=O)CO)C[C@@H]3O[C@H]1C[C@H](N)[C@H](O)[C@H](C)O1 [DOXORUBICIN] |  |  |  | Activity [12]: Non-Toxic; Activity [13]: Active; inhibition in vivo at 1 mg/kg [14]: 45.1%
CC1OC2(C=CC(=O)C=C2)N(c2nc(-c3cccc4ccccc34)nn2-c2ccccc2)C1=O (stereo not given) | 110 nM | 180 nM | 100 nM | 
CC1OC2(C=CC(=O)C=C2)N(c2nc(-c3ccc4ccccc4c3)nn2-c2ccccc2)C1=O (stereo not given) | 120 nM | 310 nM | 70 nM | 
COc1ccc(-n2nc(-c3ccc4ccccc4c3)nc2N2C(=O)COC23C=CC(=O)C=C3)cc1 | 200 nM | 260 nM | 60 nM | 
Cn1c(CCCC(=O)O)nc2cc(N(CCCl)CCCl)ccc21 [BENDAMUSTINE] | > 20000 nM |  | 13300 nM | 
O=C1C=CC2(C=C1)OCC(=O)N2c1nc(-c2ccc3c(c2)OCCO3)nn1-c1ccccc1 | 70 nM | 170 nM | 100 nM | 
